In ChEMBL document CHEMBL4304834, “3-Amino-chromanes and Tetrahydroquinolines as Selective 5-HT2B, 5-HT7, or σ1 Receptor Ligands” (ACS Med Chem Lett, 2019):

Columns and labels:
[1] = target: 5-hydroxytryptamine receptor 1D (Homo sapiens, UniProt P28221); test: Displacement of [3H]5-CT from human recombinant 5-HT1D receptor transiently expressed in HEKT cells after 90 mins by microbeta scintillation counting method; assay type: cell-based
Summary of the method: (§1)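 Radioligand binding was run by the NIMH Psychoactive Drug Screening Program. Compounds were first screened at 10 μM. Those giving ≥50% binding were taken to full competition curves. Ki is reported as pKi from a sigmoidal curve fit of triplicate measurements in a single experiment; the error is the curve-fit error.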

[2] = target: 5-hydroxytryptamine receptor 2A (Homo sapiens, UniProt P28223); test: Displacement of [3H]-Ketanserin from human recombinant 5-HT2A receptor transiently expressed in HEKT cells after 90 mins by microbeta scintillation counting method; assay type: cell-based
5-hydroxytryptamine receptor 2A, sequence (P28223 whole entry): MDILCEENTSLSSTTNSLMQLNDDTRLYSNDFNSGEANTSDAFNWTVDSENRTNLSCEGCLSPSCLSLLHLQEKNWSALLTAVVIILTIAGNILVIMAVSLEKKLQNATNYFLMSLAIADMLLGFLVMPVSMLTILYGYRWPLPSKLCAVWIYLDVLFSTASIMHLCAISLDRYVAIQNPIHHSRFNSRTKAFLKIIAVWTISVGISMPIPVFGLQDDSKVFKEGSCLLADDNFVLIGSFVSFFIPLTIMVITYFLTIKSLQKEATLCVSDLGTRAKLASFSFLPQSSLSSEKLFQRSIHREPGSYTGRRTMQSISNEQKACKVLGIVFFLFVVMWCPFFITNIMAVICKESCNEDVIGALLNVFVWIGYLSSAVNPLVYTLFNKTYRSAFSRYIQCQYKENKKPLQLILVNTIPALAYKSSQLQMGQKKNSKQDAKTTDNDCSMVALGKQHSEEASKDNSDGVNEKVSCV
Summary of the method: (§2)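 Radioligand binding run by the NIMH Psychoactive Drug Screening Program. […] Otherwise Ki comes from sigmoidal curve fits of triplicate measurements in a single experiment, or is averaged over repeated experiments each run in triplicate.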

[3] = target: T1, Muscarinic acetylcholine receptor M5 (Homo sapiens, UniProt P08912); test: Displacement of [3H]-QNB/[3H]-NMS from human recombinant Muscarinic acetylcholine M5 receptor expressed in stable CHO cells after 90 mins by microbeta scintillation counting method; assay type: cell-based; summary of the method: as §1
T1 sequence (P08912 whole entry): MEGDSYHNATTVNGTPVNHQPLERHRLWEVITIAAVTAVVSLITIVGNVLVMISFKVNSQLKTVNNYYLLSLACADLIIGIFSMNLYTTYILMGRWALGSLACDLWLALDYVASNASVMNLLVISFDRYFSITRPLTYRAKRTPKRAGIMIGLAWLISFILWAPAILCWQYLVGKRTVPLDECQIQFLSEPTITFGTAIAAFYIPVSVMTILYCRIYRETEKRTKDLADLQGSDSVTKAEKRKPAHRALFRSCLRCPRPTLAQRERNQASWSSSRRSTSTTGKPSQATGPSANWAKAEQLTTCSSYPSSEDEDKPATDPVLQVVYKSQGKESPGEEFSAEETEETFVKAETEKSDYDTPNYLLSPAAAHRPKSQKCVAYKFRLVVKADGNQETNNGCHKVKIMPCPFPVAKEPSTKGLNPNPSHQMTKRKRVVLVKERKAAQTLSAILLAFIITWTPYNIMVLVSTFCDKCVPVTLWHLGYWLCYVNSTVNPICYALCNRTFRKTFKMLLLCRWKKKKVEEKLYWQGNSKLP

[4] = target: T2, Alpha-2C adrenergic receptor (Homo sapiens, UniProt P18825); test: Displacement of [3H]-Rauwolscine from human recombinant adrenergic Alpha2C receptor expressed in stable MDCK cells after 90 mins by microbeta scintillation counting method; assay type: cell-based; summary of the method: as §1
T2 sequence (P18825 whole entry): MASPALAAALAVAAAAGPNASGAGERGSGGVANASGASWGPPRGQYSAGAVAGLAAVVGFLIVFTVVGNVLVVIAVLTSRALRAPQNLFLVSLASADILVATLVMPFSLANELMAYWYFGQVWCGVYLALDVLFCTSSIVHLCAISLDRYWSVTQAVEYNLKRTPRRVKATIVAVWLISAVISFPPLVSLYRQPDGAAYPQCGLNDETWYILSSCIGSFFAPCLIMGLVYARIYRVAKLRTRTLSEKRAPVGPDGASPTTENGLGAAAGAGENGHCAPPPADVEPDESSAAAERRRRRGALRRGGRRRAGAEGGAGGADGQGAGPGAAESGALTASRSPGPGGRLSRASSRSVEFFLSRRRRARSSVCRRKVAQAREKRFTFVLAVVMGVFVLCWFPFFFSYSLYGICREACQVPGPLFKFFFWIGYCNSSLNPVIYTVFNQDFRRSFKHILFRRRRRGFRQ

[5] = target: Muscarinic acetylcholine receptor M3 (Homo sapiens, UniProt P20309); test: Displacement of [3H]-QNB/[3H]-NMS from human recombinant Muscarinic acetylcholine M3 receptor expressed in stable CHO cells after 90 mins by microbeta scintillation counting method; assay type: cell-based; summary of the method: as §1
Muscarinic acetylcholine receptor M3, sequence (P20309 whole entry): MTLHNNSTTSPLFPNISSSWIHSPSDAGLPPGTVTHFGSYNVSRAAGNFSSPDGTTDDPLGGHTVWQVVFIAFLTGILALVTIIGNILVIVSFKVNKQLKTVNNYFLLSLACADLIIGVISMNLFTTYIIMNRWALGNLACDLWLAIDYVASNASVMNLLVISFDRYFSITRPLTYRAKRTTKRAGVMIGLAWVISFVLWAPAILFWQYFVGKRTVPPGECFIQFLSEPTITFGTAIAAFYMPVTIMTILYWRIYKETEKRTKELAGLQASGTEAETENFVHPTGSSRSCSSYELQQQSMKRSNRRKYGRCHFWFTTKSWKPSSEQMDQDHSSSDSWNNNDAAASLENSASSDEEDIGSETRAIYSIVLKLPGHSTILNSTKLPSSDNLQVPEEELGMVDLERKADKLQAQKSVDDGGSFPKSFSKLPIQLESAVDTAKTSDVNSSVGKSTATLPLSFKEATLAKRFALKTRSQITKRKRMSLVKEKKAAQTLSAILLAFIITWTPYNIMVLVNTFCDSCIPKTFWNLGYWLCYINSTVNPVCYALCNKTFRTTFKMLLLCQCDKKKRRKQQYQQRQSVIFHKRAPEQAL

Mu-type opioid receptor = Mu-type opioid receptor (Homo sapiens, UniProt P35372); test: Displacement of [3H]-DAMGO from human recombinant MOR receptor expressed in stable HEK cells after 90 mins by microbeta scintillation counting method; assay type: cell-based; summary of the method: as §2
Mu-type opioid receptor, sequence (P35372 whole entry): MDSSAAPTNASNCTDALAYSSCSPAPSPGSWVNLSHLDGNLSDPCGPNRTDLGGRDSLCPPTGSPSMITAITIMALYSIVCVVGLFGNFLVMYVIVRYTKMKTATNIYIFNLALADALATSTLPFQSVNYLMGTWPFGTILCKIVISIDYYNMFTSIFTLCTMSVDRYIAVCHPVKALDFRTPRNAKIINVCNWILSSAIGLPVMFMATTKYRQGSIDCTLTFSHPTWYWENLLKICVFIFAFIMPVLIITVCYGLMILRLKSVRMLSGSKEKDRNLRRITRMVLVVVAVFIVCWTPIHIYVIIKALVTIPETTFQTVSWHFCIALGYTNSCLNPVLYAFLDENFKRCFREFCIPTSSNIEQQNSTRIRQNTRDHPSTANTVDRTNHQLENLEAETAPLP

Histamine H1 receptor = Histamine H1 receptor (Homo sapiens, UniProt P35367); test: Displacement of [3H]-Pyrilamine from human recombinant histamine H1 receptor expressed in stable HEK cells after 90 mins by microbeta scintillation counting method; assay type: cell-based; summary of the method: as §1
Histamine H1 receptor, sequence (P35367 whole entry): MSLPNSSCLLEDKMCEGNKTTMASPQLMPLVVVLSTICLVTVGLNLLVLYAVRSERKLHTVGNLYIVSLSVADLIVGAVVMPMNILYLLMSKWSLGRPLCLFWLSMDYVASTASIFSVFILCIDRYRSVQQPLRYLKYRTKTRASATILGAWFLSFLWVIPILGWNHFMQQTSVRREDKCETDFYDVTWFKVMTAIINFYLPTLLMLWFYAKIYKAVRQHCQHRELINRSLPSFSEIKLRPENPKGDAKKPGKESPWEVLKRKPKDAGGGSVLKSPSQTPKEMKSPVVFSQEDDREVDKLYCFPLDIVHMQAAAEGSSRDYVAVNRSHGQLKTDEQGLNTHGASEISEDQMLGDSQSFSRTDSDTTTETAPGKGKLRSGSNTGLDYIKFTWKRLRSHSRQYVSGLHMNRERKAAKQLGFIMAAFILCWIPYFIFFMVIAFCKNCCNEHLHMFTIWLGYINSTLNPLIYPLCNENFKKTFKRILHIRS

D(1A) dopamine receptor = D(1A) dopamine receptor (Homo sapiens, UniProt P21728); test: Displacement of [3H]-SCH23390 from human recombinant dopamine D1 receptor expressed in HEKT cells after 90 mins by microbeta scintillation counting method; assay type: cell-based; summary of the method: as §1
D(1A) dopamine receptor, sequence (P21728 whole entry): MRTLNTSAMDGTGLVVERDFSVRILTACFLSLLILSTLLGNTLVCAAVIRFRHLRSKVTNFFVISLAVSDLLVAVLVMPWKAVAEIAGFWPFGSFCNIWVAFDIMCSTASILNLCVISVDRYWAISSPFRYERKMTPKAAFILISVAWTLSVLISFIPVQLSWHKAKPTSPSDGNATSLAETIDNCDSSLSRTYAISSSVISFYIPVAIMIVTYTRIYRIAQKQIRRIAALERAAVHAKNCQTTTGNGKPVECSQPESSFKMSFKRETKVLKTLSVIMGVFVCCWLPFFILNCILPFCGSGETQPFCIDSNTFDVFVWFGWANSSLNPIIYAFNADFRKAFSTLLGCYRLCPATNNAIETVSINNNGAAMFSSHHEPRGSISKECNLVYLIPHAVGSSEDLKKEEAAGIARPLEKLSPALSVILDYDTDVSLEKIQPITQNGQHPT

[6] = target: Sodium-dependent noradrenaline transporter (Homo sapiens, UniProt P23975); test: Displacement of [3H]-Nisoxetine from human recombinant NET receptor expressed in stable HEK cells after 90 mins by microbeta scintillation counting method; assay type: cell-based; summary of the method: as §2
Sodium-dependent noradrenaline transporter, sequence (P23975 whole entry): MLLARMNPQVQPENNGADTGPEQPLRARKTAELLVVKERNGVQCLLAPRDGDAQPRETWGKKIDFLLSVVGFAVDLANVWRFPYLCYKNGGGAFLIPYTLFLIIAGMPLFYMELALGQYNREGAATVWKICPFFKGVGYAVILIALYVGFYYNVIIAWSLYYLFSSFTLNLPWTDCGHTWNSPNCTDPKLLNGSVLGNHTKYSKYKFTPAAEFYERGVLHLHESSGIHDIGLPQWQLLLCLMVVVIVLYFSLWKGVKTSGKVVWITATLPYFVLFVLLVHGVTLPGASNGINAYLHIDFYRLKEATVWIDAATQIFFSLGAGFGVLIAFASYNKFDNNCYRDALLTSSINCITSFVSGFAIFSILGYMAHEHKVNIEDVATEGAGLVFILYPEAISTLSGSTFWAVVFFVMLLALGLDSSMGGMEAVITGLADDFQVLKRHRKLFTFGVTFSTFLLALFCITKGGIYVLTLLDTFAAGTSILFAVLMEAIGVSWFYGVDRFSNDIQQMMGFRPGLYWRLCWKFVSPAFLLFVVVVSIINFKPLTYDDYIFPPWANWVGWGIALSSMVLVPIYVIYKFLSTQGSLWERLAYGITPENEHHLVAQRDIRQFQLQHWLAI

[7] = target: GABA-A receptor; anion channel (Rattus norvegicus) (UniProt O09028+P15431+P18506+P18508+P19969+P20236+P23574+P23576+P28471+P28473+P30191+P62813+P63079+P63138+Q91ZM7+Q9ES14); test: Displacement of [3H]-Muscimol from GABAA receptor in rat brain at 10 uM incubated for 90 mins by microbeta scintillation counting method relative to control; assay type: tissue-based; summary of the method: as §2
[8] = Displacement of [3H]-PK11195 from PBR receptor in rat brain after 90 mins by microbeta scintillation counting method; assay type: tissue-based
Summary of the method: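 Radioligand binding run by the NIMH Psychoactive Drug Screening Program. Otherwise Ki comes from sigmoidal curve fits of triplicate measurements in a single experiment, or is averaged over repeated experiments each run in triplicate.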

[9] = target: T3, Alpha-1D adrenergic receptor (Homo sapiens) (UniProt P25100); test: Displacement of [3H]-Prazosin from human recombinant adrenergic Alpha1D receptor expressed in cells at 10 uM after 90 mins by microbeta scintillation counting method relative to control; assay type: cell-based
T3 sequence (whole entry): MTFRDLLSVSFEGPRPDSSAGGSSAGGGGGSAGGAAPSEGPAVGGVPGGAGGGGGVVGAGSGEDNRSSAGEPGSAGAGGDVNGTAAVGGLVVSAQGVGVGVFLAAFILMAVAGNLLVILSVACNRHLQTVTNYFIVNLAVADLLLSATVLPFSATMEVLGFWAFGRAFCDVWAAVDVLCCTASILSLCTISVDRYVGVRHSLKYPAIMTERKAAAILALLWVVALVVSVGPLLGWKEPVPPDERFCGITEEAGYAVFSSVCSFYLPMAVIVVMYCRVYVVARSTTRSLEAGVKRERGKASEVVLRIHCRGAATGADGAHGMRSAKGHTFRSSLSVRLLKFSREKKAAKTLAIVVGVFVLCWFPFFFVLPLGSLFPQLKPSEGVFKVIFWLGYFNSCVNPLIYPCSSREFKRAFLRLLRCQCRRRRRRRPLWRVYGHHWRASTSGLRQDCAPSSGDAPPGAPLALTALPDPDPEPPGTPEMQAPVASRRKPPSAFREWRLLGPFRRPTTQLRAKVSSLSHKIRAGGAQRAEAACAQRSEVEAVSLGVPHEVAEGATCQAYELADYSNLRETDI

5-hydroxytryptamine receptor 1D, sequence (P28221 whole entry): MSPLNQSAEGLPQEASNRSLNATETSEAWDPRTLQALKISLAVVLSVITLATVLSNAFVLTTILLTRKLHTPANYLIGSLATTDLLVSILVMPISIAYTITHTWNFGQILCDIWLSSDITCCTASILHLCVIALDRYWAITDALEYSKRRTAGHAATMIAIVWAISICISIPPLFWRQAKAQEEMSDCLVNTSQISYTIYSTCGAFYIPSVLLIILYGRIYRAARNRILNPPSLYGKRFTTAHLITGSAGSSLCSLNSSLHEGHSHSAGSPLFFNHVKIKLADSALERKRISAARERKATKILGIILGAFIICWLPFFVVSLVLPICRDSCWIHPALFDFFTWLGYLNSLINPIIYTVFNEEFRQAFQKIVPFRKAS

| Structure (SMILES) | Ki [1] [µM] | Ki [2] [µM] | Ki [3] [µM] | Ki [4] [µM] | Ki [5] [µM] | Ki (Mu-type opioid receptor) [µM] | Ki (Histamine H1 receptor) [µM] | Ki (D(1A) dopamine receptor) [µM] | Ki [6] [µM] | inhibition [7] [%] | pKi [8] | inhibition [9] [%] |
| --- | --- | --- | --- | --- | --- | --- | --- | --- | --- | --- | --- | --- |
| CC[C@H]1c2ccccc2N(c2ccccc2)C[C@@]1(C)N (racemic) | > 10 | > 10 | > 10 | > 10 | > 10 | > 10 | > 10 | > 10 | 0.398 |  |  |  |
| C[C@@]12CN(c3ccccc3)c3ccccc3[C@@H]1CCN2 (racemic) | > 10 |  | > 10 | 1 | > 10 | > 10 | > 10 | > 10 | 1.58 |  |  |  |
| CC[C@H]1c2cc(C)ccc2OC[C@@]1(C)N (racemic) | > 10 | > 10 | > 10 | > 10 | > 10 | > 10 | > 10 | > 10 | 0.316 | < 50 | < 5 | < 50 |
| COc1cc(OC)c2c(c1)OC[C@@]1(C)NCC[C@@H]21 (racemic) | > 10 |  | > 10 | > 10 | > 10 | > 10 | > 10 | > 10 | > 10 | < 50 | < 5 | < 50 |
| CC[C@H]1c2cc(OC)ccc2CC[C@@]1(C)N (racemic) | > 10 | > 10 | > 10 | > 10 | > 10 | 2 | 3.16 | > 10 | 2.51 | < 50 | < 5 | < 50 |
